# Experimental data collected from several papers.
# Lines come from different studies, so protocols differ.
# HTR1F: 5-hydroxytryptamine receptor 1F (HTR1F, Homo sapiens, UniProt P30939)
# MPO: Myeloperoxidase (MPO, Homo sapiens, UniProt P05164)
# DUOX2: DUOX2 (Homo sapiens, UniProt Q9NRD8)
Structure (SMILES),target,assay,conditions,measurement,value
O=c1oc(-c2cccnc2)nc2ccccc12,"Plasma kallikrein (KLKB1, Homo sapiens, UniProt P03952)","enzyme activity, inhibitor, absorbance",,IC50,> 50 µM
C[C@@H]1CN(C(=O)[C@@H]2CN(C(C)(C)C)C[C@H]2c2ccc(F)cc2F)C[C@H](C)[C@@]1(O)c1ccccc1,"Melanocortin receptor 4 (MC4R, Homo sapiens, UniProt P32245)","ligand displacement, radioligand",,Ki,0.199 µM
CN1CCN2c3ccccc3Cc3ccccc3C2C1 (stereo not shown),HTR1F,"G protein activation, agonist, BRET",,EC50,0.0475 µM
CC(C)CCC[C@@H](C)[C@H]1CC[C@H]2[C@@H]3CC[C@H]4C[C@H](N)CC[C@]4(C)[C@H]3CC[C@]12C,"Phosphatidylinositol 3,4,5-trisphosphate 5-phosphatase 1 (INPP5D, Homo sapiens, UniProt Q92835)","enzyme activity, inhibitor, absorbance",pH 7.4,IC50,22.4 µM
CCOc1ccccc1OCCN[C@H](C)Cc1ccc(OC)c(S(N)(=O)=O)c1,"Anoctamin-1 (Ano1, Mus musculus, UniProt Q8BHY3)","ion current, inhibitor, patch clamp",,IC50,7.22 µM
CC(=O)c1cccc(NC(=O)c2cc3c(cc2[N+](=O)[O-])OCO3)c1,MPO,"enzyme activity, inhibitor",,IC50,10 µM
CN(C)CCOC1=Cc2ccccc2Sc2ccc(Cl)cc21,HTR1F,"G protein activation, agonist, BRET",,EC50,1.82 µM
COc1ccc(CNC(=O)c2cc3c(cc2[N+](=O)[O-])OCO3)cc1,MPO,"enzyme activity, inhibitor",,IC50,4.5 µM
Nc1ncnc2c1ncn2[C@@H]1O[C@H](COP(=O)(O)OP(=O)(O)OP(=O)(O)OP(=O)(O)OP(=O)(O)OC[C@H]2O[C@@H](n3cnc4c(N)ncnc43)[C@H](O)[C@@H]2O)[C@@H](O)[C@H]1O,"adk (Escherichia coli, UniProt P69441)","binding, ITC",,Kd,0.2 µM
Cc1coc2c1C(=O)C(=O)c1c-2ccc2c1CCCC2(C)CO (stereo not shown),DUOX2,"enzyme activity, inhibitor",cell membranes,IC50,8.9 µM
O=c1oc2cc(O)ccc2c2ccc(O)cc12,"Glutaminase kidney isoform, mitochondrial (GLS, Homo sapiens, UniProt O94925)","binding, SPR",,Kd,0.000266 µM
C[C@H]1COC2=C1C(=O)C(=O)c1c2ccc2c1CCCC2(C)C,DUOX2,"enzyme activity, inhibitor",cell membranes,IC50,2.1 µM
CCCC(=O)NCCCN1CCc2c([nH]c3ccc(Cl)cc23)C1,"Sodium-dependent noradrenaline transporter (SLC6A2, Homo sapiens, UniProt P23975)","transporter uptake, inhibitor",,IC50,250 µM
